Data taken from ChEMBL document CHEMBL5030518, “Phorbol Diesters and 12-Deoxy-16-hydroxyphorbol 13,16-Diesters Induce TGFα Release and Adult Mouse Neurogenesis” (2021).
Calls of active or inactive are those of the source. The rule behind the calls is not given here.

Experiments:
[1] = Induction of TGFalpha release in serum-starved HEK293T cells coexpressing GFP fused mCherry assessed as reduction in mCherry/GFP ratio at 0.5 uM measured up to 180 mins by time-lapse microscopic analysis relative to control; format: functional, Homo sapiens, HEK-293T; design: scale not given: the % may be the effect or the level left; settings: time min <=180
Procedure, shortened: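 HEK293T transfected with mCherry-TGFα-GFP fusion (mCherry N-terminal, GFP C-terminal), left overnight, then serum-starved 30 min in serum-free FluoroBrite DMEM. Compound added at 0.5 µM; live time-lapse imaging over 180 min. Membrane mCherry/GFP ratio normalized to pre-stimulation average; mean normalized ratio, n = 40.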

Neural Progenitor Cell [2] = assay: Induction of cell proliferation in mouse SVZ-derived neural progenitor cells assessed as neurosphere formation at up to 5 uM measured after 72 hrs by phase contrast microscopic analysis; format: functional, tissue-based; settings: dose microM <=5, time 72.0 hrs
Procedure, shortened: (§1)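 NPCs were isolated from the SVZ of postnatal day 7 CD1 mice and grown as floating neurospheres with bFGF. Increasing compound concentrations were added at seeding. After 72 h, neurosphere area was measured from phase-contrast images and expressed as % of bFGF-only control. Runs were in triplicate, at least […] independent times; mean ± SEM of nine measurements, two-tailed unpaired t-test.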

HEK-293T = assay: Induction of TGFalpha release in serum-starved HEK293T cells coexpressing GFP fused mCherry assessed as reduction in mCherry/GFP ratio at 0.5 uM measured up to 180 mins by time-lapse microscopic analysis; format: functional, cell-based; settings: Homo sapiens, time min <=180
Procedure, shortened: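 HEK293T cells transfected with an mCherry-TGFα-GFP fusion (mCherry N-terminal, GFP C-terminal) and left overnight. Cells were then serum-starved 30 min in serum-free medium. Compounds were added at 0.5 μM and time-lapse imaging ran for 180 min. Membrane mCherry/GFP ratio was normalized to the pre-stimulation average, and the mean of n = 40 was reported.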

Neural Progenitor Cell [3] = assay: Induction of cell proliferation in mouse SVZ-derived neural progenitor cells assessed as neurosphere formation at up to 0.5 uM measured after 72 hrs by phase contrast microscopic analysis; format: functional, tissue-based; settings: dose microM <=0.5, time 72.0 hrs; procedure, shortened: as §1
Brain [4] = assay: Induction of neurogenesis in CD-1 mouse brain assessed as increase in number of BrdU labeled proliferating cells at 5 uM, INH administered once daily for 3 days by confocal microscopic analysis; format: functional, tissue-based; settings: time 3.0 day
Procedure, shortened: (§2)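 Healthy 2-month-old male CD1 mice given intranasal solution daily for 3 days, 12 µL/day in saline vehicle (3 µL per delivery, alternating nostrils). BrdU 100 mg/kg i.p. on the last day. SVZ sections immunostained for BrdU and DCX. Positive cells counted blinded in every fifth section (6–8 per brain) at 20×. Values are per mm3; mean ± SEM, n = 6 per group.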

Brain [5] = assay: Induction of neurogenesis in CD-1 mouse brain assessed as increase in number of proliferative neuronal progenitors at 5 uM, INH administered once daily for 3 days by confocal microscopic analysis; format: functional, tissue-based; settings: time 3.0 day; procedure, shortened: as §2
Brain [6] = assay: Induction of neurogenesis in CD-1 mouse brain at 5 uM, INH administered once daily for 3 days by confocal microscopic analysis; format: functional, tissue-based; settings: time 3.0 day
Procedure, shortened: (§3)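 Male CD1 mice, 2 months old, received 12 μL/day intranasally for 3 days, given as 3 μL portions alternating nostrils with the neck extended. Vehicle was saline; treatment was randomized and coded. BrdU 100 mg/kg i.p. was given on the last day. BrdU and DCX in the SVZ were detected by immunohistochemistry in every fifth section (6–8 per brain) at 20×, with blinded counting. n = 6/group; t-test versus vehicle.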

Brain [7] = assay: Induction of neurogenesis in CD-1 mouse brain at 10 nM, INH administered once daily for 3 days by confocal microscopic analysis; format: functional, tissue-based; settings: time 3.0 day; procedure, shortened: as §3
Brain [8] = assay: Induction of neurogenesis in CD-1 mouse brain at 100 nM, INH administered once daily for 3 days by confocal microscopic analysis; format: functional, tissue-based; settings: time 3.0 day; procedure, shortened: as §3
Brain [9] = assay: Induction of neurogenesis in CD-1 mouse brain assessed as increase in number of BrdU labeled proliferating cells at 10 nM, INH administered once daily for 3 days by confocal microscopic analysis; format: functional, tissue-based; settings: time 3.0 day; procedure, shortened: as §3
Brain [10] = assay: Induction of neurogenesis in CD-1 mouse brain assessed as increase in number of proliferative neuronal progenitors at 10 nM, INH administered once daily for 3 days by confocal microscopic analysis; format: functional, tissue-based; settings: time 3.0 day; procedure, shortened: as §3
Brain [11] = assay: Induction of neurogenesis in CD-1 mouse brain assessed as increase in total neuronal progenitors double cortin cells at 10 nM, INH administered once daily for 3 days by confocal microscopic analysis; format: functional, tissue-based; settings: time 3.0 day; procedure, shortened: as §3

| SMILES | Activity [1] | Activity (Neural Progenitor Cell [2]) | Activity (HEK-293T) | further results |
| --- | --- | --- | --- | --- |
| CC1=C[C@H]2[C@@]3(O)[C@H](C)[C@@H](OC(=O)Cc4ccccc4)[C@]4(OC(=O)C(C)C)[C@H]([C@@H]3C=C(CO)C[C@]2(O)C1=O)C4(C)C | 25% | – | – | – |
| C/C=C(/C)C(=O)O[C@@H]1[C@@H](C)[C@@]2(O)[C@@H](C=C(CO)C[C@]3(O)C(=O)C(C)=C[C@@H]23)[C@@H]2C(C)(C)[C@]12OC(=O)C(C)C | 15% | – | – | – |
| CC1=C[C@H]2[C@@]3(O)[C@H](C)[C@@H](OC(=O)Cc4ccccc4)[C@]4(OC(=O)Cc5ccccc5)[C@H]([C@@H]3C=C(CO)C[C@]2(O)C1=O)C4(C)C | 25% | – | – | – |
| CC1=C[C@H]2[C@@]3(O)[C@H](C)C[C@]4(OC(=O)Cc5ccccc5)[C@H]([C@@H]3C=C(CO)C[C@]2(O)C1=O)[C@@]4(C)COC(=O)C(C)C | – | Active | Active | Activity (Neural Progenitor Cell [3]): Active |
| CC1=C[C@H]2[C@@]3(O)[C@H](C)[C@@H](O)[C@]4(O)[C@H]([C@@H]3C=C(CO)C[C@]2(O)C1=O)C4(C)C | – | – | inactive | – |
| CC1=C[C@H]2[C@@]3(O)[C@H](C)[C@@H](OC(=O)C(C)C)[C@]4(OC(=O)Cc5ccccc5)[C@H]([C@@H]3C=C(CO)C[C@]2(O)C1=O)C4(C)C | 25% | – | – | – |
| CC(=O)O[C@@H]1[C@@H](C)[C@@]2(O)[C@@H](C=C(CO)C[C@]3(O)C(=O)C(C)=C[C@@H]23)[C@@H]2C(C)(C)[C@]12OC(C)=O | 15% | Active | – | Activity (Brain [4]): Active; Activity (Brain [5]): Active |
| CC1=C[C@H]2[C@@]3(O)[C@H](C)[C@@H](O)[C@]4(OC(=O)C(C)C)[C@H]([C@@H]3C=C(CO)C[C@]2(O)C1=O)C4(C)C | – | inactive | inactive | – |
| CC1=C[C@H]2[C@@]3(O)[C@H](C)[C@@H](OC(=O)C(C)C)[C@]4(OC(=O)C(C)C)[C@H]([C@@H]3C=C(CO)C[C@]2(O)C1=O)C4(C)C | – | – | – | Activity (Brain [6]): inactive; Activity (Brain [7]): Active; Activity (Brain [8]): inactive; Activity (Neural Progenitor Cell [3]): Active; Activity (Brain [9]): Active; Activity (Brain [10]): Active; Activity (Brain [11]): Active |
